Laboratory results reported in ChEMBL document CHEMBL4627411, “Novel Piperidinyl-Azetidines as Potent and Selective CCR4 Antagonists Elicit Antitumor Response as a Single Agent and in Combination with Checkpoint Inhibitors” (J Med Chem, 2020).
The source made the active and inactive calls. No cut-off for these calls is given here.

Tests used:
[1] = Volume of distribution at steady state in mouse at 0.5 mg/kg, iv; type: ADME, organism-based; settings: in vivo, read-out: Vdss
Cytochrome P450 3A4 = Cytochrome P450 3A4 (Homo sapiens, UniProt P08684); assay: Inhibition of CYP3A4 in human liver microsomes using midazolam hydrochloride as substrate incubated for 20 mins in presence of NADPH by LC-MS/MS analysis; type: ADME
[2] = Clearance in dog at 0.5 mg/kg, iv; type: ADME, organism-based, Canis lupus familiaris; settings: in vivo
[3] = Clearance in cynomolgus monkey at 0.5 mg/kg, iv; type: ADME, organism-based, Macaca fascicularis; settings: in vivo
[4] = Oral bioavailability in rat at 2 mg/kg; type: ADME, organism-based; settings: in vivo
Procedure, shortened: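 Rat in vivo PK. Oral dose of 2 mg/kg; %F derived.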

Panc02 = assay: Antitumor activity against mouse Panc02 cells allografted in C57BL/6 mouse assessed as reduction in tumor growth at 50 mg/kg, po qd for 38 days; type: functional, organism-based
Procedure, shortened: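 Pan02-OVA syngeneic tumor model. Compound given 50 mg/kg PO QD on a therapeutic schedule, alone or combined with anti-CTLA-4 antibody; tumor growth tracked. Groups compared by two-tailed t-test.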

[5] = Clearance in rat at 0.5 mg/kg, iv; type: ADME, organism-based; settings: in vivo
Procedure, shortened: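 Rat in vivo PK. Single IV dose of 0.5 mg/kg; clearance in mL/min/kg.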

[6] = molecular target: C-C chemokine receptor type 5 (Homo sapiens) (UniProt P51681); assay: Antagonist activity at human Gi/G0-coupled CCR5 receptor expressed in CHOK1 cells assessed as inhibition of CCL3-induced beta arrestin2 recruitment at 500 nM preincubated for 30 mins followed by CCL3 stimulation and measured after 90 to 180 mins by pathhunter assay; type: cell-based; settings: CHO-K1
[7] = Clearance in mouse at 0.5 mg/kg, iv; type: ADME, organism-based; settings: in vivo
[8] = Terminal half life in cynomolgus monkey at 0.5 mg/kg, iv; type: ADME, organism-based, Macaca fascicularis; settings: in vivo, read-out: beta t1/2 (converted)
[9] = molecular target: C-X-C chemokine receptor type 6 (Homo sapiens) (UniProt O00574); assay: Antagonist activity at human Gi/G0-coupled CXCR6 assessed as inhibition of CXCL16-induced beta arrestin2 recruitment at 500 nM preincubated for 30 mins followed by CXCL16 stimulation and measured after 90 to 180 mins by pathhunter assay
CT26 [10] = assay: Antitumor activity against mouse CT26 cells allografted in Balb/c mouse assessed as reduction in tumour volume at 50 mg/kg, po qd for 28 days starting from 3 days post inoculation measured twice weekly in presence of checkpoint inhibitor anti-PD-L1; type: functional, organism-based
[11] = molecular target: T1, C-C chemokine receptor type 4 (Homo sapiens, UniProt P51679); assay: Antagonist activity at human CCR4 expressed in rat chem-5 cells assessed as inhibition of CCL22-induced calcium flux measured at 2.5 secs time interval for 45 secs by calcium 6 dye-based FLIPR assay; type: functional, cell-based
T1 sequence (P51679 whole entry): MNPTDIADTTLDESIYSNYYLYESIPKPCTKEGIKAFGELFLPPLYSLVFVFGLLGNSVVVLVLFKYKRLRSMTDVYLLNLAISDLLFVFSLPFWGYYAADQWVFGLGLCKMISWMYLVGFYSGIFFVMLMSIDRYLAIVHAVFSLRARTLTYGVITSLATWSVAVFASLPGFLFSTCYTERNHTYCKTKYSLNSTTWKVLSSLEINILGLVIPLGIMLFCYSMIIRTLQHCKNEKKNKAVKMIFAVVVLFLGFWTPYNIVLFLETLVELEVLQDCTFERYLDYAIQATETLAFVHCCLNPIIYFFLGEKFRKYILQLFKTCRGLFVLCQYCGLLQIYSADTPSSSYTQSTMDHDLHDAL
Procedure, shortened: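 Primary calcium flux assay for CCR4 antagonism, run in the absence of serum.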

[12] = Metabolic stability in human hepatocytes assessed as parent compound remaining at 1 uM after 60 mins by LC-MS/MS analysis; type: ADME, cell-based, Hepatocyte; settings: read-out: Stability
Procedure, shortened: (§1)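 Hepatocytes (human or rat). Compound incubated for 60 min; value is % parent remaining.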

[13] = molecular target: C-C chemokine receptor type 7 (Homo sapiens) (UniProt P32248); assay: Antagonist activity at human Gi/G0-coupled CCR7 receptor assessed as inhibition of CCL19-induced beta arrestin2 recruitment at 500 nM preincubated for 30 mins followed by CCL19 stimulation and measured after 90 to 180 mins by pathhunter assay
[14] = Metabolic stability in rat hepatocytes assessed as parent compound remaining at 1 uM after 60 mins by LC-MS/MS analysis; type: ADME, cell-based, Hepatocyte; settings: read-out: Stability; procedure, shortened: as §1
Cytochrome P450 = assay: Induction of CYP450 (unknown origin); type: ADME, protein assay; settings: human
Cytochrome P450 2D6 = Cytochrome P450 2D6 (Homo sapiens, UniProt P10635); assay: Inhibition of CYP2D6 in human liver microsomes using bufuralol hydrochloride salt as substrate incubated for 20 mins in presence of NADPH by LC-MS/MS analysis; type: ADME
CT26 [15] = assay: Antitumor activity against mouse CT26 cells allografted in Balb/c mouse assessed as reduction in tumor volume at 50 mg/kg, po qd for 28 days starting from 3 days post inoculation measured twice weekly; type: functional, organism-based
[16] = Oral bioavailability in cynomolgus monkey at 2 mg/kg; type: ADME, organism-based, Macaca fascicularis; settings: in vivo
Cytochrome P450 2C9 = Cytochrome P450 2C9 (Homo sapiens, UniProt P11712); assay: Inhibition of CYP2C9 in human liver microsomes using diclofenac sodium salt as substrate incubated for 20 mins in presence of NADPH by LC-MS/MS analysis; type: ADME
[17] = molecular target: C-C chemokine receptor type 6 (Homo sapiens) (UniProt P51684); assay: Antagonist activity at human Gi/G0-coupled CCR6 receptor expressed in CHOK1 cells assessed as inhibition of CCL20-induced beta arrestin2 recruitment at 500 nM preincubated for 30 mins followed by CCL20 stimulation and measured after 90 to 180 mins by pathhunter assay; type: cell-based; settings: CHO-K1
C-C chemokine receptor type 6 (Homo sapiens), sequence (P51684 whole entry): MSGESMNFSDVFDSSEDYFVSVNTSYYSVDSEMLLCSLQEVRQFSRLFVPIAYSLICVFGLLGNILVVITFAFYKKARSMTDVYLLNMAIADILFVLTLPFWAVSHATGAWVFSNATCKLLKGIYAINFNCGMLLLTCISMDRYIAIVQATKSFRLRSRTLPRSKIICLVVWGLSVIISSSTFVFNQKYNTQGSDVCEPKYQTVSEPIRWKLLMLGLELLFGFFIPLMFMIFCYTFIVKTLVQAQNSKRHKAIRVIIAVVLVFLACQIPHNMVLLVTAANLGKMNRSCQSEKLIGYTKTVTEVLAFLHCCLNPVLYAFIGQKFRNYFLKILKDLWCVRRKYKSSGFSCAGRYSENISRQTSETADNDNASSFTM

C-C chemokine receptor type 5 (Homo sapiens), sequence (P51681 whole entry, looked up): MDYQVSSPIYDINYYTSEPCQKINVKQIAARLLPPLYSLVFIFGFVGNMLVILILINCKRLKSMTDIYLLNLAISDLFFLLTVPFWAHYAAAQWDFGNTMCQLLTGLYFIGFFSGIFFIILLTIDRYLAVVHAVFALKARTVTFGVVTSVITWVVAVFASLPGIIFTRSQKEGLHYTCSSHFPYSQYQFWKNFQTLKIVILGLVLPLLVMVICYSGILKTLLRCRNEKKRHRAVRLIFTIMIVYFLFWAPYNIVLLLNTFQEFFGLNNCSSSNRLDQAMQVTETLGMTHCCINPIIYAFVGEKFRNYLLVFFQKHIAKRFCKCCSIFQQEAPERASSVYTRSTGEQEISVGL
C-C chemokine receptor type 7 (Homo sapiens), sequence (P32248 whole entry): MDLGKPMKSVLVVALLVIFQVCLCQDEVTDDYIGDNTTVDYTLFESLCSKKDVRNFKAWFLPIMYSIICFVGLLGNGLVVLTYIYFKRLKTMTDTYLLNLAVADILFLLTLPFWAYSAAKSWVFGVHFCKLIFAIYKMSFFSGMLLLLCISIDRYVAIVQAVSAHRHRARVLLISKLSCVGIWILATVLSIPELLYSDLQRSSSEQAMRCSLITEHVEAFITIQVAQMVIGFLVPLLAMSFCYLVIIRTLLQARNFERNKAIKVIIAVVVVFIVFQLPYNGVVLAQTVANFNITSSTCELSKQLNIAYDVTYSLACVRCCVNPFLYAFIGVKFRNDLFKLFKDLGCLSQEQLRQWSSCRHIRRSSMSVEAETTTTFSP
C-X-C chemokine receptor type 6 (Homo sapiens), sequence (O00574 whole entry, looked up): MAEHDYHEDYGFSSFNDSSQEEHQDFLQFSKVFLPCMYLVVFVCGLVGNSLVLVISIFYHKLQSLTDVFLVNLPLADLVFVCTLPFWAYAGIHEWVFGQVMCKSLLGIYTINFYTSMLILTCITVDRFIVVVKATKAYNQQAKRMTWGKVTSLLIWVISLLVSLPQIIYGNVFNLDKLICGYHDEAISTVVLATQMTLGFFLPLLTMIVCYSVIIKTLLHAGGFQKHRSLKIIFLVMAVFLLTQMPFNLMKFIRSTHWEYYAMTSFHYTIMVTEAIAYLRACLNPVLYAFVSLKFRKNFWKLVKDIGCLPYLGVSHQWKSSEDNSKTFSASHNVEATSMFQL
Cytochrome P450 2D6, sequence (P10635 whole entry): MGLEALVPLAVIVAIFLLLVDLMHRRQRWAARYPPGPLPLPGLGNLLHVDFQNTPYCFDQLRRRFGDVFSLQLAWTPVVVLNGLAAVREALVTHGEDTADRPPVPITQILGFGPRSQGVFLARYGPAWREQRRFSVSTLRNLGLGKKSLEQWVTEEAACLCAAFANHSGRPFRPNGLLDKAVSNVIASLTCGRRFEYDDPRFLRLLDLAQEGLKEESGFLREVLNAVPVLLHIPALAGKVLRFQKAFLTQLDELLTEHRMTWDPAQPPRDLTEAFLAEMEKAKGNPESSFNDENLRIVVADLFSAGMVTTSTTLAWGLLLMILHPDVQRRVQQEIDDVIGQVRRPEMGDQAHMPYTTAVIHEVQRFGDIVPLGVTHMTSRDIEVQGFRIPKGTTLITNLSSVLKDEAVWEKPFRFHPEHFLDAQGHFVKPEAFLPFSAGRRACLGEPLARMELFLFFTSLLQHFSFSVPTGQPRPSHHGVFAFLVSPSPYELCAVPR
Cytochrome P450 3A4, sequence (P08684 whole entry): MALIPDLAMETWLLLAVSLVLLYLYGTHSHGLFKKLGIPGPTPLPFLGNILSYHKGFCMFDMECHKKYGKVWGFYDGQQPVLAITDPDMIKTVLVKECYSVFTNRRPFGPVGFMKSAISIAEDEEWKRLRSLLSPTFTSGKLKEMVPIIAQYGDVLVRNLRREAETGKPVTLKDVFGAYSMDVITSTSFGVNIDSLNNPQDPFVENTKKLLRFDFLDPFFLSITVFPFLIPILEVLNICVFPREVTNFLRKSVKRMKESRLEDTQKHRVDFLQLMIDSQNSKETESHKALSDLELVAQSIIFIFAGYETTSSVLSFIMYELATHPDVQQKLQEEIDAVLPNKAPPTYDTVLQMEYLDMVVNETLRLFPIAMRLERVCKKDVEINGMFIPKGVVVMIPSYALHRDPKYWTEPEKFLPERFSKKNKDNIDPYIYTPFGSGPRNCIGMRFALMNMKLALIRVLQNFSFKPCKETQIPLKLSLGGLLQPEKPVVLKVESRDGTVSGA
Cytochrome P450 2C9, sequence (P11712 whole entry): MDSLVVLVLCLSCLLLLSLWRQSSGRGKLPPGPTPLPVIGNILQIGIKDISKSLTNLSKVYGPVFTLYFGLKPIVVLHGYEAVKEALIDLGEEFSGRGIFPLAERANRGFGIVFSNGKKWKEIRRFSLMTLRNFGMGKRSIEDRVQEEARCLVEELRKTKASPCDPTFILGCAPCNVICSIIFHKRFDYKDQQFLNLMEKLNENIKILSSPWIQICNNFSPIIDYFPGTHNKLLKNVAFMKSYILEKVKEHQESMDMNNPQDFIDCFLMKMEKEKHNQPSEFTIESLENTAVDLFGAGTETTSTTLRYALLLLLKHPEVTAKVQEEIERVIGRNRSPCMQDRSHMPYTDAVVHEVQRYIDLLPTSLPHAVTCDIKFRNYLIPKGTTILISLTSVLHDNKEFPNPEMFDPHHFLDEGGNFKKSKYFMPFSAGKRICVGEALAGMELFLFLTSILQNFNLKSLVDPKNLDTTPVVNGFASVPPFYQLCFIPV

Vd [1]: 5.2 L/kg
IC50 (Cytochrome P450 3A4): > 40 µM
clearance [2]: 7.3 mL/min/kg
clearance [3]: 3.7 mL/min/kg
bioavailability [4]: 49%
clearance [5]: 47.6 mL/min/kg
Activity [6]: inactive
clearance [7]: 10.2 mL/min/kg
half-life [8]: 10.7 h
Activity [9]: inactive
IC50 [11]: 0.022 µM
remaining at 1 h, 1 µM [12]: 91%
Activity [13]: inactive
remaining at 1 h, 1 µM [14]: 73%
Activity (Cytochrome P450): Not Active
IC50 (Cytochrome P450 2D6): > 40 µM
bioavailability [16]: 41%
IC50 (Cytochrome P450 2C9): > 40 µM
Activity [17]: inactive
Compound: C[C@H](c1ccc(Cl)cc1Cl)n1nc(C#N)c2ncc(N3CC([C@H]4CCCN(CCO)C4)C3)nc21
Activity (Panc02): Active
Activity (CT26 [10]): Active
Activity (CT26 [15]): Active
